Measurements published in article PMC7323586 (Journal of molecular biology, 2020).

Columns and labels:
B. subtilis XPRT [1] = target: T1, B. subtilis XPRT (Bacillus subtilis, UniProt P42085); assay: DRaCALA binding of 32P-labeled alarmones to XPRT; conditions: for nH (Hill coefficient from binding curve): DRaCALA binding curve, ± standard error
Summary of the method: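 Purified hexahistidine-tagged B. subtilis XPRT at varied concentrations was mixed with 32P-labelled alarmone in 20 mM HEPES pH 8, 100 mM NaCl, 10 mM MgCl2. The label was added at 1:50–1:100 of the first synthesis elution fraction. After 10 min at room temperature, aliquots were spotted on nitrocellulose, dried ≥20 min and phosphorimaged. Fraction bound was edge-corrected and fitted to Y = (Bmax × X^h)/(Kd^h + X^h).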

B. subtilis XPRT [2] = target: T1, B. subtilis XPRT; assay: XPRT activity assay; type: biochemical; conditions: 1 mM PRPP, 50 μM xanthine; ± standard error
Summary of the method: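 Xanthine started the reaction, and XMP was followed at A252 for 10 min (Δε 5350 M−1cm−1). Initial-velocity slopes were normalized to uninhibited controls and fitted to Y = 1/(1 + (X/IC50)^n), with n reported as napp.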

XPRT = XPRT (Bacillus subtilis, UniProt P42085); assay: XPRT interaction with ppApp; type: binding; conditions: data not shown
B. subtilis XPRT [3] = target: T1, B. subtilis XPRT; assay: Size exclusion chromatography of XPRT with ppGpp in the mobile phase; conditions: 35 μM ppGpp in the mobile phase, XPRT at 10 or 20 μM
Summary of the method: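 Untagged (TEV-cleaved) XPRT at 10 or 20 μM was run on a Superose 12 column at 0.25 mL/min. The mobile phase was 20 mM HEPES pH 8, 300 mM NaCl, 10 mM MgCl2, with ppGpp at 35 μM final, after equilibration with ≥1 column volume. A280 traces were baseline-normalized. Predicted retention volumes (monomer 13.58, dimer 12.41) came from the 21038 Da molecular weight and a column standard curve.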

B. subtilis XPRT [4] = target: T1, B. subtilis XPRT; assay: biochemical
(p)ppGpp^0 B. subtilis = assay: GTP levels by thin layer chromatography of 32P-orthophosphate-labeled cells; type: cell-based, Bacillus subtilis
B. subtilis = B. subtilis viability assay; type: cell-based, Bacillus subtilis; conditions: (p)ppGpp^0 xpt mutant B. subtilis, 1 mM xanthine
Summary of the method: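 Strains were taken from single colonies, resuspended in S7 plus VILMTH amino acids, and spread on Spizizen casamino-acid agar for about 16 h at 30 °C. Cells were collected, diluted to OD600 0.01 in S7+VILMTH and grown to OD600 ≈ 0.2. After a t=0 sample, cultures were split and given 1 mM xanthine or water. Sampling was at 30, 60 and 120 min. Ten-fold dilutions were plated on LB for CFU/mL, in triplicate.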

T1 sequence (P42085 whole entry): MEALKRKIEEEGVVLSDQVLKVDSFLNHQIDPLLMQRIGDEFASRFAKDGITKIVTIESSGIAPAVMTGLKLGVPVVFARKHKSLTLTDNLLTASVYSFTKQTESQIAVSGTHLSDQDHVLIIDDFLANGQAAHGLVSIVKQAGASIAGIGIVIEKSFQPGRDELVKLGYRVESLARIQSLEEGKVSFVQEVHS
Chain of XPRT (P42085 whole entry): as above

Structure (SMILES) | Kd (B. subtilis XPRT [1]) | nH (Hill coefficient from binding curve) (B. subtilis XPRT [1]) | napp (apparent Hill coefficient from inhibition curve) (B. subtilis XPRT [2]) | also measured
Nc1nc2c(ncn2[C@@H]2O[C@H](COP(=O)(O)O)[C@@H](OP(=O)(O)OP(=O)(O)O)[C@H]2O)c(=O)[nH]1 [pGpp] | 0.76 ± 0.04 µM | 2.3 ± 0.2 | 1.6 ± 0.1 | –
Nc1ncnc2c1ncn2[C@@H]1O[C@H](COP(=O)(O)OP(=O)(O)O)[C@@H](OP(=O)(O)OP(=O)(O)O)[C@H]1O [ppApp] | – | – | – | interaction with XPRT (XPRT): does not interact
Nc1nc2c(ncn2[C@@H]2O[C@H](COP(=O)(O)OP(=O)(O)O)[C@@H](OP(=O)(O)OP(=O)(O)O)[C@H]2O)c(=O)[nH]1 [ppGpp] | 0.95 ± 0.03 µM | 2.1 ± 0.1 | 1.7 ± 0.1 | effect on XPRT oligomeric state (B. subtilis XPRT [3]): stabilized the dimeric XPRT population
Nc1nc2c(ncn2[C@@H]2O[C@H](COP(=O)(O)OP(=O)(O)OP(=O)(O)O)[C@@H](OP(=O)(O)OP(=O)(O)O)[C@H]2O)c(=O)[nH]1 [pppGpp] | 9.6 ± 2.2 µM | 1.3 ± 0.2 | 1.5 ± 0.1 | Ki (B. subtilis XPRT [4]): 2.5 µM
O=c1[nH]c(=O)c2nc[nH]c2[nH]1 [xanthine] | – | – | – | increase in (p)ppGpp^0 GTP levels ((p)ppGpp^0 B. subtilis; (p)ppGpp^0 B. subtilis during growth with xanthine): ~ 6 fold; GTP levels ((p)ppGpp^0 B. subtilis; (p)ppGpp^0 vs wild type B. subtilis, 1 mM xanthine, 30 min): elevated relative to wild type; viability (colony forming units) (B. subtilis): unaffected
